Experiments:
[1] = target: T1, Sigma intracellular receptor 2 (Rattus norvegicus, UniProt Q5U3Y7); assay: Displacement of [3H]DTG from sigma 2 receptor in rat liver membranes incubated for 120 mins by scintillation counting method; format: cell membranes, Membrane
T1 sequence (Q5U3Y7 whole entry): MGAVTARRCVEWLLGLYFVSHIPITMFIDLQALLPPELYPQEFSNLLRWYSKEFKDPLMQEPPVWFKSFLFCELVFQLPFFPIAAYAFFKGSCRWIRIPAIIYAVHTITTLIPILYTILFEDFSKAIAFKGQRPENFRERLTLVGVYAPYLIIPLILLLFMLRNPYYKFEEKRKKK

[2] = target: Glutamate receptor ionotropic, NMDA 2B (Homo sapiens, UniProt Q05586+Q13224); assay: Displacement of [3H]ifenprodil from human GluN2B expressed in mouse L(tk-) cell membranes co-expressing GluN1a incubated for 2 hrs by scintillation counting method; set-up: species or system L-M(TK-), Cell membrane
Chain of Glutamate receptor ionotropic, NMDA 2B (Q13224 whole entry, one chain of several): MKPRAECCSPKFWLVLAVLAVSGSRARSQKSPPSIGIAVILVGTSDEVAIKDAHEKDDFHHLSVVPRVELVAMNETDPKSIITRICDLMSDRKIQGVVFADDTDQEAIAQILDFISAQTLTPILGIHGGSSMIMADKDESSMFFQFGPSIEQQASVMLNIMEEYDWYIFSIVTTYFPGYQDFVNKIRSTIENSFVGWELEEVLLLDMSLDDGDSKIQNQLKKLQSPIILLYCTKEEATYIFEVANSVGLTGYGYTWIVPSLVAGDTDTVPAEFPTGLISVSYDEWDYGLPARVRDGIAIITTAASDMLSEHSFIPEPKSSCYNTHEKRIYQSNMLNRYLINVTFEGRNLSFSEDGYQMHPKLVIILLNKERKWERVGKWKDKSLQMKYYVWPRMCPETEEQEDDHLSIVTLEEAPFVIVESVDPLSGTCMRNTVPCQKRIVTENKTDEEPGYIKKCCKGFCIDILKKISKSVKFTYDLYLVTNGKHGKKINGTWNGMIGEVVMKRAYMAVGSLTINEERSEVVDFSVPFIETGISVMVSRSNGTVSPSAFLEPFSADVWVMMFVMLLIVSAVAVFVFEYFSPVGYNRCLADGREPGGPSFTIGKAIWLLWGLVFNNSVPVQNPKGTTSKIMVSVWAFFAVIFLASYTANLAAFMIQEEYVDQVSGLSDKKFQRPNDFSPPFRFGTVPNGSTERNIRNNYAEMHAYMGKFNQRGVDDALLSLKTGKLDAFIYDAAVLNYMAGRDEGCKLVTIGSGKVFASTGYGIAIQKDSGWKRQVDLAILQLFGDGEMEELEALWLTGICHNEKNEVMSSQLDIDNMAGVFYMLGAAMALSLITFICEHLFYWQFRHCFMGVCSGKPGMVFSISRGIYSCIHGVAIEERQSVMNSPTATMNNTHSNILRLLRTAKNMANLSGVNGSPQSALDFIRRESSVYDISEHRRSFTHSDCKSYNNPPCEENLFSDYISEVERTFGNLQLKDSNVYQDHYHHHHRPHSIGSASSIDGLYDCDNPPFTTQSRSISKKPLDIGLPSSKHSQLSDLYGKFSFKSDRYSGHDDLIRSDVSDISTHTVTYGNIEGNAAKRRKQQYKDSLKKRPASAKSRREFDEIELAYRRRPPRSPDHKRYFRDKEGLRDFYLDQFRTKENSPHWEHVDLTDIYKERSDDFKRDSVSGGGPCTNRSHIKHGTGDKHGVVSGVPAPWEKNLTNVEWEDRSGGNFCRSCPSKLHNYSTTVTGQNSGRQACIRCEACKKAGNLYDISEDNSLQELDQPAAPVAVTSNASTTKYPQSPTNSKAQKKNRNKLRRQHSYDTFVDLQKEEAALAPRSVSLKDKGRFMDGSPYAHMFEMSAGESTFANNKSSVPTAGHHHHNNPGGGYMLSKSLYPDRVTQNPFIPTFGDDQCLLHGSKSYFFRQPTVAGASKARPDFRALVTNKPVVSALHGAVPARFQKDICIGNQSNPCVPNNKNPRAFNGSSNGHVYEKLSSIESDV

[3] = target: Sigma non-opioid intracellular receptor 1 (Cavia porcellus, UniProt Q60492); assay: Displacement of [3H]-(+)-pentazocine from Sigma1 receptor in guinea pig cortex membranes incubated for 120 mins by scintillation counting method; format: cell membranes, Membrane
Chain of Sigma non-opioid intracellular receptor 1 (Q60492 whole entry): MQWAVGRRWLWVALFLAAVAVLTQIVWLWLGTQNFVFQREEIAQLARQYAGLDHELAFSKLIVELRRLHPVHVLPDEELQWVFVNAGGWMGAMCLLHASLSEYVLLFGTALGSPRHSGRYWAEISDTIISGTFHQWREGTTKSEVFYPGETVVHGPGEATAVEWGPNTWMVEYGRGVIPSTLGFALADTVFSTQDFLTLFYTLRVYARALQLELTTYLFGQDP

[4] = Cytoprotective activity against glutamate/glycine-induced cell death in mouse L-M(TK-) cells assessed as increase in cell viability at 10 uM incubated for 30 mins followed by glutamate/glycine stimulation and measured after 6 hrs by LDH assay relative to control; format: functional; conditions: time 6.5 hrs
In short: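 Mouse L(tk-) fibroblasts stably carrying dexamethasone-inducible GluN1a and GluN2B vectors (1:5). Wells blocked with DMEM containing 1% BSA, then given test compound, at least triplicate, 30 min at 37 °C. Glutamate/glycine solution then added, 6 h at 37 °C. LDH in supernatant read with diaphorase/lactate/NAD+/iodonitrotetrazolium mix, 45 min at 37 °C, absorbance 485 nm. Buffer gave total LDH; (S)-ketamine 4 × 10^-5 mol/L was positive control.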

[5] = Cytoprotective activity against glutamate/glycine-induced cell death in mouse L-M(TK-) cells assessed as increase in cell viability incubated for 30 mins followed by glutamate/glycine stimulation and measured after 6 hrs by LDH assay; format: functional, cell-based
In short: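 Mouse L(tk-) fibroblasts stably carrying dexamethasone-inducible GluN1a and GluN2B vectors (1:5 ratio). Cells preincubated with test compound in DMEM, at least in triplicate, 30 min at 37 °C. Then glutamate/glycine (each 20 µM, stock added) added and incubated 6 h at 37 °C. LDH released into the supernatant read at 485 nm after 45 min at 37 °C. Buffer in place of ligand gave total LDH. (S)-ketamine 4 × 10⁻⁵ mol/L was the positive control.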

[6] = target: Glutamate receptor ionotropic, NMDA 2B (Rattus norvegicus) (UniProt Q00960); assay: Negative allosteric inhibition of rat GluN2B expressed in Oocytes co-expressing GluN1a at 1 uM at -70 mV holding potential by two electrode voltage-clamp assay relative to control; conditions: filed as negative allosteric modulator
Chain of Glutamate receptor ionotropic, NMDA 2B (Rattus norvegicus) (Q00960 whole entry, looked up): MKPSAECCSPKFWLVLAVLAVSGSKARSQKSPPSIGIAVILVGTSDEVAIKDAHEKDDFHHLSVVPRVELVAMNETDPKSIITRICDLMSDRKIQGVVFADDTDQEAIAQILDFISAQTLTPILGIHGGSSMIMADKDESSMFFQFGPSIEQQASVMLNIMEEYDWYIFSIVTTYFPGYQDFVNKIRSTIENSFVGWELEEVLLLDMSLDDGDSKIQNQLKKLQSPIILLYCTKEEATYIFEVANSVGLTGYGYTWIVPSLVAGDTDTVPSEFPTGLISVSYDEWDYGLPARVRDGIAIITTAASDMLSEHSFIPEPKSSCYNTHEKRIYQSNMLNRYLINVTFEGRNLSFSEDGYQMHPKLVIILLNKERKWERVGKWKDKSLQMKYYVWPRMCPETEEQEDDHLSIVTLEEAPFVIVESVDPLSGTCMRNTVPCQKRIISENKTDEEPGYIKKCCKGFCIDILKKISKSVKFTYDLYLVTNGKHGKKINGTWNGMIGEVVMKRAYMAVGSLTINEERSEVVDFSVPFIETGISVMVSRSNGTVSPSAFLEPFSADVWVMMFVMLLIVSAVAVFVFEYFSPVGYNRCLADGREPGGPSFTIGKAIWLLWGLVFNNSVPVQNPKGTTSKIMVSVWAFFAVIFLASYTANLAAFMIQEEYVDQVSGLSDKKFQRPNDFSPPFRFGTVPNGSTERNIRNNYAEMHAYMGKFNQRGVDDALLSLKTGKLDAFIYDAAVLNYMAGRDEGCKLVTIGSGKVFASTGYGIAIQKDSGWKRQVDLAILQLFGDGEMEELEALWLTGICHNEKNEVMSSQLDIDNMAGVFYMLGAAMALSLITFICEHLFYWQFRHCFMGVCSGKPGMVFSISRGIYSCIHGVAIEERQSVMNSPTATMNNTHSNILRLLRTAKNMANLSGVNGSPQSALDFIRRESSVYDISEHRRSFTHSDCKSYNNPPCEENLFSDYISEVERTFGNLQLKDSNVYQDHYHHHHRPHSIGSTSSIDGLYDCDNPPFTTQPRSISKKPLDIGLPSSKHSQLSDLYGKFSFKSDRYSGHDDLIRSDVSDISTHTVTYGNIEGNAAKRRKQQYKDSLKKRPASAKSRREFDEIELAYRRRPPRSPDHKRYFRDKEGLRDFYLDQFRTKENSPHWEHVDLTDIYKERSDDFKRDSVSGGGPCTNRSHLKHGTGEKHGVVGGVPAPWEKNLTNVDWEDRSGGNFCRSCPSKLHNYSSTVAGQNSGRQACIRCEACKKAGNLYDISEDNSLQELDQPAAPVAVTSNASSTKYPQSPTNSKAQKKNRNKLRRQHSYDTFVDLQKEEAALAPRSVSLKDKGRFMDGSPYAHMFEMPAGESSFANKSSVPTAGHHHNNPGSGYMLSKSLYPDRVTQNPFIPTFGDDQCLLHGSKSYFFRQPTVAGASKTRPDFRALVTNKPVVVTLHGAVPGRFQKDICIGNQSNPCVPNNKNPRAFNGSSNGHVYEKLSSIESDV

[7] = target: Glutamate receptor ionotropic, NMDA 2B (Rattus norvegicus) (UniProt Q00960); assay: Negative allosteric inhibition of rat GluN2B expressed in Oocytes co-expressing GluN1a at 10 uM at -70 mV holding potential by two electrode voltage-clamp assay relative to control; conditions: filed as negative allosteric modulator
[8] = target: Sigma intracellular receptor 2 (Homo sapiens, UniProt Q5BJF2); assay: Binding affinity to Sigma 2 receptor (unknown origin)
Chain of Sigma intracellular receptor 2 (Homo sapiens, UniProt Q5BJF2) (Q5BJF2 whole entry): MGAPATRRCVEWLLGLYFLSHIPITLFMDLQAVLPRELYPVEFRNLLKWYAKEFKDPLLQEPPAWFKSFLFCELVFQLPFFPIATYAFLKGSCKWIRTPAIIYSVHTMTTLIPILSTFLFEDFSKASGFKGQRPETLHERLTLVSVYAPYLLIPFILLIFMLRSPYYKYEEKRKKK

Row | SMILES | Ki [1] [µM] | Ki [2] [µM] | Ki [3] [µM] | Activity [4] [%] | IC50 [5] [µM] | inhibition [6] [%] | inhibition [7] [%] | Ki [8] [µM]
1 | c1ccc(CC2CCN(C3Cc4ccccc4C3)CC2)cc1 | 0.028 | 0.0032 | 0.051 | 7 | – | – | – | –
2 | c1ccc(CCCNC2CCc3ccccc3CC2)cc1 | – | – | – | 29 | – | – | – | –
3 | c1ccc(CCCNC2CCc3ccccc3C2)cc1 (centres undefined) | 0.029 | 0.163 | 0.059 | 30 | – | – | – | –
4 | c1ccc(CCCCN2CCCc3ccccc3CC2)cc1 | 0.05 | 0.032 | 0.022 | – | 0.89 | 8 | 60 | –
5 | c1ccc(CCNC2Cc3ccccc3C2)cc1 | 0.694 | 0.455 | 0.168 | – | – | – | – | –
6 | c1ccc(CNC2CCc3ccccc3C2)cc1 (centres undefined) | 0.065 | 4 | 0.285 | – | – | – | – | –
7 | c1ccc(CCNC2CCc3ccccc3C2)cc1 (centres undefined) | 0.07 | 0.237 | 0.051 | – | – | – | – | –
8 | c1ccc(CCCNC2Cc3ccccc3C2)cc1 | 0.038 | 0.117 | 0.058 | 31 | – | – | – | –
9 | c1ccc(C2CCN(C3CCc4ccccc4C3)CC2)cc1 (centres undefined) | 0.0029 | 0.0084 | 0.0019 | – | – | – | – | –
10 | Oc1ccc2c(c1)CCN(CCCCc1ccccc1)CC2O (centres undefined) | – | – | – | – | – | – | – | > 10
11 | c1ccc(CCCCNC2CCc3ccccc3C2)cc1 (centres undefined) | 0.05 | 0.266 | 0.046 | – | – | – | – | –
12 | c1ccc(CCCN2CCCc3ccccc3CC2)cc1 | 0.178 | 0.036 | 0.017 | – | 7.8 | – | – | –
13 | c1ccc(CC2CCN(C3CCc4ccccc4C3)CC2)cc1 (centres undefined) | 0.0021 | 0.008 | 0.006 | – | – | – | – | –
14 | CC(C(O)c1ccc(O)cc1)N1CCC(Cc2ccccc2)CC1 (centres undefined) [IFENPRODIL] | – | – | – | – | 0.59 | – | – | –
15 | c1ccc(C2CCN(C3Cc4ccccc4C3)CC2)cc1 | 0.025 | 0.0045 | 0.044 | – | – | – | – | –
16 | c1ccc(CCCCNC2Cc3ccccc3C2)cc1 | 0.15 | 0.066 | 0.031 | – | – | – | – | –

From ChEMBL document CHEMBL4680195, “Negative allosteric modulators of the GluN2B NMDA receptor with phenylethylamine structure embedded in ring-expanded and ring-contracted scaffolds” (Eur J Med Chem, 2020)
